The RNAGym collection of RNA variant scans (doi:10.1126/science.aae0568)
This sample holds only a part of the variants without activity.

B1: tRNA (parent)
chain: GUUCCGUUGGCGUAAUGGUAACGCGUCUCCCUCCUAAGGAGAAGACUGCGGGUUCGAGUCCCGUACGGAACG

Variants of: B1
Assay: yeast fitness relative to wild type (ratio to wild type); higher = fitter; tRNA-Arg(CCU), competitive growth, 37 C, YPD
Method in brief: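 Changes in genotype frequencies gave Darwinian fitness relative to wild type. Frequencies were read by 100-nucleotide paired-end sequencing of gene amplicons before and after pooled Saccharomyces cerevisiae strains, carrying tRNA-Arg(CCU) gene variants at the native locus, were competed in YPD at 37°C for 24 hours in six replicates. A genotype was kept only with ≥ 100 starting reads, and estimates < 0.5 were set to 0.5.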

Variant | yeast fitness
GUUCCGAUGACGUAAUGGUAACGCGUAUCGCUCCUAAGGACAAGACUGCGGGUUCGAGUCCCGUACGGAACG | ≤ 0.5
GUUCCGAUGGCGUAAUGGUAACGCGUCUCCCUCCUAAGGAGAAGACUGCGGGUUCGAGUUCCGUACGGAACG | 0.652
GUUCCGAUGGCGUAAUGGUAACGCGUCUCCCUCCUAAGGAGAAGACUGCGGGUUCGAGUGCCGUACGGAACG | 0.561
GUUCCGAUCGCGUAAUCGUAACGCGUCUCCCUCCUAAGGAGAAGACUACGGGUACGAGUCCCGUACGGAACG | ≤ 0.5
GUUCCGAUGGCGUAAUGGUAACGCGUCUCCCUCCUAAGGAGAAGACUGCGGGUUCGAGUGCCGUACCGAACG | ≤ 0.5
GUUCCGAUGCCGUAAUGGUAACGCGUGUCCCACCUAAGGAGAAGACUGCGGGUUCCAGUCCCGUACGGAACG | ≤ 0.5
GUUCCGAUGGCAUAAUGGUAACGCGUCUCCCUCGUAAGGAGAAGACUGCGGGUUCGAGUCCUGUACGCAACG | ≤ 0.5
GUUCCGAUCGCGUAAUCGUAACGCGUCUCCCUCCUAAGGAGAAGAAUGCGGGUUCGAGUCCCGUACGCAACG | ≤ 0.5
GUUCCGAUAGCGAAAUGGUAACGCGUCUCCCUCCUAAGGAGAAGACUGCGGGUUCGAGUCCCGUACGGAUCG | ≤ 0.5
GUUCCGAUGCCGUAAUGGUAACGCGCGUCCCACCUAAGGAGAAGACUGCGGGUUCGAGUCCCGUACGGAACG | ≤ 0.5
GUUCCGAUCGCGUAAUCGUAACGCGUCUCCCUCCUAAGGAGAAGACUACGGGUUCGAGUUCCGUACGGAACG | ≤ 0.5
GUUCCGAUCACGUAAUGGUAACGCGUCUCUCUCGUAAGGAGAAGACUGCGGGUUCGAGUCCCGUACGCAACG | ≤ 0.5
GUUCCGAUGCCGUAAUGGUAACGCGUCUCCCUCCUAAGGAGAAGACUGCGGAUCCGAGUGCCGUACGGAACG | 0.518
GUUCCGAUGACGUAAUGGUAACGCGUCUCCGUCCUAAGGAGAAGACUGCGGGUUCGAGUCCCGUACGGAACG | ≤ 0.5
GUUCCGAUGGCGUAAUGGUAACGCGUCUCCCUCCUAAGGAGAAGACUGCGGGUUGGAGUCCCGUACGGAACG | ≤ 0.5
GUUCCGAUGACGUAAUGGUCACGCGUCUACCUCCUAAGGAGAAGACUGCGGGUUCGAGUCCCGCACGGAACG | ≤ 0.5
GUUCCGAUGGCGUAAUGGUAACGCGUCUCCCUCCUAAGGAGAAGACUGCGGGUUCGAGUCCCGUAGGGAACG | 0.62
GUUCCGAUGACGUAAUGGUAACGCGUCUCCCUACUCAGGAGAAGACUGCGGGUUCGAGUCUCGUAUGGAACG | ≤ 0.5
GUUCCGAUCGCGUAAUCGUAACGCGUCUCCCUCCUAAGGUGAAGACUGCGGGUUCGAGUCCCGUCCGGAACG | ≤ 0.5
GUUCCGAUGACGUAAUGGUAACGCGUCUCACUCCUAAGGAGACGACUGCGGGUUCGAGUCCCGUACGGAACG | ≤ 0.5
GUUCCGAUAGCGGAAUGGUAACGCGUCUCCCUCCUAAGGAGAAGACUGCGGGUUCAAGUCCCGUACGGAACG | ≤ 0.5
GUUCCGAUGGCGUAAUGGUAACGCGUCUCCCUCCUAAGGAGAAGACUGUGGGUUCGAGUCCGGUACGGAACG | 0.603
GUUCCGAUCGCGUAAUCGUAACGCGUCUCCCUCCUAAGGAGAAGACUACGGGUUCGAGUCCCGUACGGAACG | 0.525
GUUCCGAUGACGUAAUGGUCACGCGUCUACCUCCUAAGGAGAAGACUGCGGGUUCGAGUCUCGUAUGGAACG | ≤ 0.5
GUUCCGAUGGCGUAAUGGUAACGCGUCUCCCUCCUAAGGAGAAGACUGGCGGUUCGAGUCCUGUACGGAACG | ≤ 0.5

Variant | yeast fitness
GUUCCGAUGACGUAAUGGUAACGCGUCUCCCUACUCAGGAGAAGACUGCGGGUUCGAGUCCCGUACCGAACG | ≤ 0.5
GUUCCGAUGGCAUAAUGGUAACGUCUCUCCCUCCUAAGGAGUAGACUGCGGGUUCGAGUCCCGUACGGAACG | ≤ 0.5
GUUCCGAUGACGUAAUGGUAACGCGUCUCCCUCCUAAGGGGAAGACUGCGGGUUCGAGUUCCGUACGGAACG | ≤ 0.5
GUUCCGAUGGCGUAAUGGUAACGCGUCUCCCUCGUAAGGCGAAGACUGCGGGUUCGUGUCCCGUACGGAACG | ≤ 0.5
GUUCCGAUGCCGUAAUGGUAAUGCGUGUCCCUCCUAAGGAGAAGACUGCUGGUUCGAGUCCCGUAUGGAACG | ≤ 0.5
GUUCCGAUGGCGUAAUGGUAACGCGUCUCCCUCCUAAGGAGAAGACUGCGGGUUUGAGUCCCGUGCGGAACG | ≤ 0.5
GUUCCGAUAGCGAAAUGGUAACGCGUCUCCCUCCUAAGGAGAAGACUGCGGGUUCAAGUCCCGUACGGAACG | 0.535
GUUCCGAUGGCCUGAUGGUACCGUGUCUCCCUCCUAAAGAGAAGACUGCGGGUCCGAGUCCCGUAAGGAACG | ≤ 0.5
GUUCCGAUGGCGUAAUGGUAACGCGUCUCCCUCCUAAGGAGAAGAGUGCGAGUUCGAGUCCCGUCCGGAACG | ≤ 0.5
GUUCCGAUCGCGUAAUGGUAACGCGUCUCUCUCGUAAGGAGAAGACUGCGGGUUCGAGUCCCGUACGGAACG | ≤ 0.5
GUUCCGAUGGCGUAAUGGUAACGCGUCUCCCUCCUAAGGAGAAGACUGGGGGUUCGAGUCCCGUAAGGAACG | ≤ 0.5
GUUCCGAUGACGUAAUGGUAACGCGUCUCCCUCCUAAGGACUAGAAUGCGGGUUCGAGUCGCGUACGGAACG | 0.561
GUUCCGAUGGCGUAAUGGUAACGCGUCUCCCUCCUAAGGAGAAGAGUGCGGGUUCGAGUCCCGUACGGCACG | 0.607
GUUCCGAUCGCGUAAUCGUAACGCGUCUCCCUCCUAAGGAGAAGACUACGGGUUCGAGUCCCGUAUGGAACG | ≤ 0.5
GUUCCGAUCGCGUAAUCGUAACGCGUCUCCCUCCUAAGGAGAAGACUGCGGGUUCGAGUCUCGUACGCAACG | ≤ 0.5
GUUCCGAUGGCGUAAUGGUAACGCGUCUCCCUCCUAAGGAGAAGACUGCGGGUUCGAGUGCCGUACGGGACG | 0.588
GUUCCGAUCGCGUAAUCGUAACGCGUCUCCCUCCUAAGGAGAAGACUACGGGUUCGAGUCCCGUACAGAACG | ≤ 0.5
GUUCCGAUCGCGUAAUCGUAACGCGUCUCCCUCCUAAGGAGAAGACUACGGGUUCGAGUCCCGUACUGAACG | ≤ 0.5
GUUCCGAUGGCGUAAUGGUAACGCGUCUCCCUCCUAAGGAGAAGACUGCGGGUUUGAGUCCCGUACCGAACG | ≤ 0.5
GUUCCGAUGACGUAAUGGUAACGCGUCUCCCUACUCAGGAGAAGACUGCUGGUUCGAGUCCCGUACGGAACG | ≤ 0.5
GUUCCGAUGGCGUAAUGGUAACGCGUCUCCCUCCUAAGGAGAAGAGUGCGGGUUCGAGUCCCGUUCGGAACG | 0.686
GUUCCGAUGGCGUAAUGGUAACGCGUCUCCCUCCUAAGGAGAAGAGUGCGGGUUCGAGUCCCGUCCGGAACG | 0.848
GUUCCGAUGACGUAUUGGUAACGCGUCUCCCUCCUAAGGAGAAGACUGCGGGUUCAAGUCCCGUACGGUACG | ≤ 0.5
GUUCCGAUGGCGUAAUGGUAACGCGUCUCCCUCGUAAGGAGAAGACUGCGGGUUCGAGUCCAGUACGGAACG | 0.696
GUUCCGAUGGCGUAAUGGUAACGCGUCUCCCUCCUAAGGAGAAGAGUGCGGGUUCGAGUCCCGUACGGAACG | 0.787

Variant | yeast fitness
GUUCCGAUGCCGUAAUGGUAAUGCGUGUCCCUCCUAAGGAGAAGACUGCGGGUUCGAGUCCCGUACAGAACG | ≤ 0.5
GUUCCGAUGCCGUAAUGGUAACGCGUCUCCCUCCUAAGGGGAAGACUGCGGGAUCGAGUCCCAUACGGAACG | ≤ 0.5
GUUCCGAUGACGUAAUGGUAACGCGUCUCCCUACUCAGGAGAAGACUGCGGGUUCGAGUCCCGUACGGAACG | ≤ 0.5
GUUCCGAUGGCGUAAUGGUAACGCGUCUCCCUCCUAAGGAGAAGACUGGGGGUUCGAGUCCCGUACGGAACG | 0.779
GUUCCGAUGGCGUAAUGGUAACGCGUCUCCCUCCUAAGGAGAAGACUGAGGGUUCGAGUCCCGUACGGAACG | 0.634
GUUCCGAUGACGUAUUGGUAACGCGUCUCCCUCCUAAGGAGAGGACUGCAGGUUCGAGUCCCGUACGGAACG | 0.53
GUUCCGAUGCCGUAAUAGUAAUGCGUGUCCCUCCUAAGGAGAAGACUGCGGGUUCGAGUCCCGUACGGAACG | ≤ 0.5
GUUCCGAUGACGUAAUGGUAACGCGUCUCCCUACUCAGGAGAAGACUGCGGGUUCGAGUCCCGUACGGAUCG | ≤ 0.5
GUUCCGAUGGCGUAAUGGUAACGCGUCUCCCUCCUAAGGAGAAGACUGCGGGUUCGAGUCGCGUACGGAACG | 0.563
GUUCCGAUCGCGUAAUCGUAACGCGUCUCCCUCCUAAGGAGAAGACUGUGGGUUCGAGUCCGGUACGGAACG | ≤ 0.5
GUUCCGAUCGCGUAAUCGUAACGCGUCUCCCUCCUAAGGAGAAGACUACGGGUUCGAGUCCAGUACGGAACG | ≤ 0.5
GUUCCGAUGGCGUAAUGGUAACGCGUCUCCCUCCUAAGGAGAAGACUGAGGGUUCAAGUCCCGUACGGAACG | 0.594
GUUCCGAUGACGUAUUGGUAACGCGUCUCCCUCCUAAGGAGAAGAAUGCGGGUUCGAGUCCCGUACGGAACG | ≤ 0.5
GUUCCGAUGGCGUAAUGGUAACGCGUCUCCCUCCUAAGGAGAAGACUGCGGGUUCGAGUCCUGUACGGAACG | 0.888
GUUCCGAUGACGUAAUGGUCACGCGUCUACCUCCUAAGGAGAAGACUGCGGGUUCGAGUCCCAUACGGACCG | ≤ 0.5
GUUCCGAUGCCGUAAUGGUAACGCGUCUCCCUCCUAAGGAGAAGACUGCGGGUUCGUGUCCCGUACGGAACG | ≤ 0.5
GUUCCGAUGCCGUAAUGGUAACGCGUCUCGCUCUUAAGGAGAAGACUGCGGGUUCGAGUCCCGUACGGAACG | ≤ 0.5
GUUCCGAUCGCGUAAUCGUAACGCGUCUCCCUCCUAAGGAGAUGACUACGGGUUCGAGUCCCGUACGGAACG | ≤ 0.5
GUUCCGAUGACGUAAUGGUAACGCGUCUCCCUACUCAGGAGAAGACUGCGGGUUCGAGUCCCGUACGGCACG | ≤ 0.5
GUUCCGAUCGCGUAAUGGUAACGCGUCUCUCUCGUAGGGAGAAGACUGCGGGUUCGAGUCCCGUACGCAACG | ≤ 0.5
GUUCCGAUGGCGUAAUGGUAACGCGUCUCCCUCCUAAGGAGAAGACUGUGGGUUCGAGCCCGGUACGGAACG | ≤ 0.5
GUUCCGAUGGCAUAAUGGUGACACGGCUCCCUCCUAAGGAGAAGACUGCGGGUUCGAGUCCCGUACGGAACG | ≤ 0.5
GUUCCGAUGGCGUAAUGGUAACGCGUCUCCCUCUUAAGGAGAAGACUGCGGGUUGGAGUCCCGUACGGAACG | ≤ 0.5
GUUCCGAUCGCGUAAUCGUAACGCGUCUCCCUCCUAAGGAGAAGACUGCAGGUUCGAGUCCCGUACGGAACG | ≤ 0.5
GUUCCGAUGACGUAAUGGUCACGCGUCUACCUCCUAAGGAGAAGACUGCGGGUAUGAGUCCCGUACGGAACG | ≤ 0.5
